According to ChEMBL document CHEMBL2331334, “Hybrid furoxanyl N-acylhydrazone derivatives as hits for the development of neglected diseases drug candidates” (Eur J Med Chem, 2013):
Values after ≈ are worked out from the molar mass of the structure shown.

Assays:
[1] = system: Trypanosoma cruzi; test: Trypanosomicidal activity against amastigote stage of Trypanosoma cruzi Tulahuen C4 transfected with beta-D-galactosidase infected in african green monkey Vero cells assessed as growth inhibition incubated 5 days prior to beta-D-galactopyranoside addition measured after 4 to 5 hrs by colorimetric assay; type: functional, organism-based
Method in brief: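 VERO monolayer in phenol red-free RPMI 1640 with 10% FCS, infected with 5×10^4 LacZ-transfected Tulahuen C4 trypomastigotes/well, 24 h at 37 °C, 5% CO2. Compounds added for 5 days. CPRG substrate added, 4–5 h at 37 °C, A570. Actives (>50% inhibition) retested in duplicate at 10.0–0.16; IC50 by logarithmic regression versus untreated control.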

[2] = system: Trypanosoma cruzi; test: Trypanosomicidal activity against axenic epimastigote stage of Trypanosoma cruzi Tulahuen 2 assessed as growth inhibition; type: functional, organism-based
Method in brief: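 Tulahuen 2 epimastigotes grown axenically at 28 °C in BHI-tryptose with 5% FCS, harvested late log phase, 3×10^6/mL in 24-well plates. Compound added from DMSO stock (≤1% DMSO). Growth as A590 at day 0 and day 5; % inhibition from blank-corrected absorbances; ID50 = concentration halving absorbance relative to untreated controls.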

[3] = system: Mycobacterium tuberculosis; test: Antimycobacterial activity against Mycobacterium tuberculosis H37Rv assessed as growth inhibition after 5 days by MTT assay; type: functional; settings: 120 h
Method in brief: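 MTB inoculum made from 20–30-day slant growth in Tween 80/0.2% BSA, adjusted to McFarland No. 1, then diluted in 7H9GC broth (Middlebrook 7H9, glycerol, Casitone, OADC). Final inoculum about 1.2 × 10^6 CFU/mL. Compounds taken from DMSO stock to final 0.4–25 in broth, with a DMSO control. Plates run 5 days at 37 °C, then tetrazolium (MTT)–Tween 80 added for a further 24 h at 37 °C. Read-out is MIC.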

[4] = Selectivity index, ratio of IC50 for mouse J774.1 cells to IC50 for amastigote stage of Trypanosoma cruzi Tulahuen C4; type: toxicity; settings: read-out: Ratio IC50
[5] = Cytotoxicity against mouse J774.1 cells assessed as cell viability after 48 hrs by MTT assay; type: cell-based; settings: J774.1, 48 h
Method in brief: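 J774.1 macrophages in DMEM with 4 mM L-glutamine and 10% heat-inactivated FCS, 5×10^4 cells/well, attached 48 h at 37 °C, 5% CO2. Exposed 48 h to compounds (12.5–400.0 µM) or vehicle. MTT 0.1 mg/mL final, 3 h at 37 °C; formazan dissolved in DMSO/glycine buffer pH 10.5, A560. IC50 by linear regression versus solvent control.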

[6] = Selectivity index, ratio of IC50 for mouse J774.1 cells to MIC for Mycobacterium tuberculosis H37Rv; type: functional
Method in brief: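 Cytotoxicity: J774.1 macrophages in DMEM with 4 mM L-glutamine and 10% heat-inactivated FCS, seeded at 5 × 10^4/well, attached 48 h at 37 °C, 5% CO2. Exposed 48 h to 12.5–400.0 µM compound or vehicle. MTT at 0.1 mg/mL final for 3 h, formazan dissolved in DMSO/glycine buffer pH 10.5, A560 read. IC50 by linear regression, divided by the MIC against the same MTB strain.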

[7] = system: Leishmania amazonensis; test: Leishmanicidal activity against axenic amastigote stage of Leishmania amazonensis MHOM/BR/76/LTB-012 assessed as growth inhibition after 72 hrs by MTT assay; type: functional, organism-based; settings: MHOM/BR/76/LTB-012, 72 h
Method in brief: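 L. amazonensis axenic amastigotes (MHOM/BR/76/LTB-012), weekly passages in MAA/20 at 32 °C, 5% CO2. Seeded in 96-well plates; compounds in DMSO at 100 to 1 final, 72 h. MTT added for 4 h, stopped with 50% isopropanol–10% SDS, 30 min agitation at room temperature, A570. Triplicate; % inhibition versus control, IC50 from several concentrations.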

[8] = Selectivity index, ratio of IC50 for mouse J774.1 cells to IC50 for axenic amastigote stage of Leishmania amazonensis MHOM/BR/76/LTB-012; type: toxicity; settings: read-out: Ratio IC50
[9] = Selectivity index, ratio of IC50 for african green monkey Vero cells to IC50 for amastigote stage of Trypanosoma cruzi Tulahuen C4; type: toxicity, cell-based; settings: read-out: Ratio IC50
[10] = Aqueous stability of the compound in Tris.HCl buffer at pH 7.4 at 1 mM after 24 hrs by spectrophotometric analysis; type: physicochemical; settings: pH 7.4, 24 h, 1000 µM
Method in brief: (§1)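 Compound from DMSO stock, 1 mM final in aqueous buffer (KCl·HCl pH 2, acetate pH 5, Tris·HCl pH 7.4 or 8.3), incubated 37 °C for 24 h. Absorbance spectrum 250–450 nm compared with a freshly prepared, unincubated solution. TLC of ethyl acetate extracts to confirm or exclude decomposition products.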

[11] = system: Plasma; test: Metabolic stability in human plasma at pH 3 at 40 uM after 3 hrs; type: ADME, cell-free; settings: pH 3, 3 h
[12] = Aqueous stability of the compound in acetate buffer at pH 5 at 1 mM after 24 hrs by spectrophotometric analysis; type: physicochemical; settings: pH 5, 24 h, 1000 µM; method in brief: as §1
[13] = Aqueous stability of the compound in KCl.HCl buffer at pH 2 at 1 mM after 24 hrs by spectrophotometric analysis; type: physicochemical; settings: pH 2, 24 h, 1000 µM; method in brief: as §1
[14] = Aqueous stability of the compound in Tris.HCl buffer at pH 8.3 at 1 mM after 24 hrs by spectrophotometric analysis; type: physicochemical; settings: pH 8.3, 24 h, 1000 µM; method in brief: as §1

SMILES | IC50 [1] | IC50 [2] | MIC [3] | IC50 [5] | Selectivity Index [6] | further results
NNC(=O)c1ccc2c(c1)OCO2 | > 55.6 µM | > 150 µM | – | – | – | –
Cc1c(C(=O)N/N=C/c2ccc(N(C)C)cc2)no[n+]1[O-] | > 34.6 µM | > 150 µM | > 86.5 µM | 129 µM | <1.5 | selectivity ratio [4]: < 3
Cc1nc2ccccn2c1C(=O)N/N=C/c1ccc2no[n+]([O-])c2c1 | > 30.9 µM | > 150 µM | 77.2 µM (≈ 26 µg/mL) | 141 µM | 1.8 | selectivity ratio [4]: < 4
Cc1c(C(=O)N/N=C/c2ccc(C(F)(F)F)cc2)no[n+]1[O-] | > 31.9 µM | > 150 µM | > 79.6 µM | > 400 µM | – | –
NNC(=O)c1cnn(-c2ccccc2)c1 | > 49.5 µM | – | – | – | – | –
Cc1c(C(=O)N/N=C/c2ccc([N+](=O)[O-])o2)no[n+]1[O-] | > 35.6 µM | 50.1 µM | 44.5 µM (≈ 12.5 µg/mL) | 68 µM | 1.5 | selectivity ratio [4]: < 2
Cc1c(C(=O)N/N=C/c2ccc3no[n+]([O-])c3c2)no[n+]1[O-] | > 32.9 µM | > 150 µM | 82.2 µM (≈ 25 µg/mL) | > 400 µM | >5 | –
Cc1c(/C=N/NC(=O)c2no[n+]([O-])c2C)no[n+]1[O-] | > 37.5 µM | 81.3 µM | > 93.6 µM | > 400 µM | – | –
O=C(N/N=C/c1ccc2nonc2c1)c1ccncc1 | > 37.5 µM | > 150 µM | > 93.6 µM | > 400 µM | – | –
Cc1c(C(=O)N/N=C/c2c(-c3ccccc3)no[n+]2[O-])no[n+]1[O-] | > 30.3 µM | 25.1 µM | > 75.8 µM | > 400 µM | – | –
Cc1c(C(=O)N/N=C/c2ccc([N+](=O)[O-])cc2)no[n+]1[O-] | > 34.4 µM | > 150 µM | > 85.9 µM | > 300 µM | – | IC50 [7]: 7.9 µM; selectivity ratio [8]: > 38
NNC(=O)c1cccnc1 [NICOTINIC ACID HYDRAZIDE] | > 73 µM | > 150 µM | – | – | – | –
CC1CS(=O)(=O)CCN1/N=C/c1ccc([N+](=O)[O-])o1 (stereo not given) [NIFURTIMOX] | 10.4 µM | – | – | – | – | selectivity ratio [9]: 7.7; selectivity ratio [4]: 27
Cc1c(C(=O)N/N=C/c2ccccc2)no[n+]1[O-] | > 40.7 µM | 151 µM | > 102 µM | > 400 µM | – | –
Cc1nc2ccccn2c1C(=O)NN | > 52.6 µM | > 150 µM | – | – | – | IC50 [7]: 29.8 µM; selectivity ratio [8]: > 13
Cc1[nH]cnc1C(=O)N/N=C/c1no[n+]([O-])c1C | > 40 µM | > 150 µM | > 100 µM | > 400 µM | – | –
Cc1c(C(=O)N/N=C/c2ccco2)no[n+]1[O-] | > 42.4 µM | > 150 µM | > 106 µM | > 400 µM | – | –
Cc1c(C(=O)NN)no[n+]1[O-] | > 62.3 µM | > 50 µM | – | – | – | –
COc1ccc(/C=N/NC(=O)c2no[n+]([O-])c2C)cc1O | – | – | > 85.6 µM | > 400 µM | – | IC50 [7]: 8.3 µM; selectivity ratio [8]: > 48
Cc1c(/C=N/NC(=O)c2cnn(-c3ccccc3)c2)no[n+]1[O-] | > 32.1 µM | > 150 µM | > 80.1 µM | 295 µM | <4 | –

SMILES | IC50 [1] | IC50 [2] | MIC [3] | IC50 [5] | Selectivity Index [6] | further results
Cc1c(C(=O)N/N=C/c2ccc(Br)cc2)no[n+]1[O-] | > 29.6 µM | > 150 µM | > 74 µM | 162 µM | <2 | selectivity ratio [4]: < 5
Cc1c(/C=N/NC(=O)c2ccc3c(c2)OCO3)no[n+]1[O-] | > 34.5 µM | > 150 µM | > 86.2 µM | 132 µM | <1.5 | IC50 [7]: 3.3 µM; selectivity ratio [8]: 40; selectivity ratio [4]: < 1.5
COc1cc(/C=N/NC(=O)c2no[n+]([O-])c2C)cc(OC)c1OC | – | – | > 74.4 µM | > 300 µM | – | –
O=C(N/N=C/c1c(-c2ccccc2)no[n+]1[O-])c1cnn(-c2ccccc2)c1 | > 26.7 µM | > 150 µM | > 66.8 µM | 41.7 µM | <0.6 | –
Cc1c(C(=O)N/N=C/c2ccccc2O)no[n+]1[O-] | > 38.7 µM | 39.8 µM | > 95.4 µM | 246 µM | <3 | selectivity ratio [4]: < 6
COC(=O)c1no[n+]([O-])c1C | > 62.3 µM | > 50 µM | – | – | – | –
Cc1c(C(=O)N/N=C/c2ccc3c(c2)OCO3)no[n+]1[O-] | > 34.5 µM | > 150 µM | > 86.2 µM | > 400 µM | – | –
O=C(N/N=C/c1ccc2nonc2c1)c1cccnc1 | > 37.5 µM | > 150 µM | > 93.6 µM | 209 µM | <2 | selectivity ratio [4]: < 5.5
Cc1c(C(=O)N/N=C/c2ccc([N+](=O)[O-])s2)no[n+]1[O-] | > 33.7 µM | 50 µM | 42.1 µM (≈ 12.5 µg/mL) | > 400 µM | >10 | –
Cc1c(/C=N/NC(=O)c2cccnc2)no[n+]1[O-] | > 40.5 µM | > 150 µM | > 101 µM | > 400 µM | – | –
NNC(=O)c1ccncc1 [ISONIAZID] | – | > 150 µM | 0.4 µM (≈ 0.0549 µg/mL) | > 400 µM | >1000 | –
COc1ccc(/C=N/NC(=O)c2no[n+]([O-])c2C)cc1OC | – | – | > 81.6 µM | > 400 µM | – | –
Cc1nc2ccccn2c1C(=O)N/N=C/c1no[n+]([O-])c1C | > 33.3 µM | > 150 µM | > 83.3 µM | > 400 µM | – | IC50 [7]: 12.6 µM; selectivity ratio [8]: > 32
Cc1c(C(=O)N/N=C/c2cccc(O)c2)no[n+]1[O-] | > 38.2 µM | > 150 µM | > 95.4 µM | > 400 µM | – | IC50 [7]: 4.5 µM; selectivity ratio [8]: > 89
O=C(N/N=C/c1c(-c2ccccc2)no[n+]1[O-])c1cccnc1 | > 32.4 µM | 58.9 µM | 40.5 µM (≈ 12.5 µg/mL) | 195 µM | 5 | selectivity ratio [4]: < 6
Cc1c(C(=O)N/N=C/c2ccccn2)no[n+]1[O-] | > 40.5 µM | > 150 µM | > 101 µM | > 400 µM | – | –
O=C(N/N=C/c1ccc2no[n+]([O-])c2c1)c1cccnc1 | > 35.3 µM | 35.5 µM | 44.2 µM (≈ 12.5 µg/mL) | 31 µM | 0.7 | Stability [10]: Stable; Stability [11]: Stable; Stability [12]: Stable; selectivity ratio [4]: < 0.9; Stability [13]: Stable; Stability [14]: Stable
Cc1[nH]cnc1C(=O)N/N=C/c1c(-c2ccccc2)no[n+]1[O-] | > 32.1 µM | > 150 µM | > 80.1 µM | > 400 µM | – | –
Cc1c(C(=O)N/N=C/c2ccc(C(=O)O)cc2)no[n+]1[O-] | > 34.5 µM | > 150 µM | > 86.2 µM | > 300 µM | – | –
CC(=O)Nc1ccc(/C=N/NC(=O)c2no[n+]([O-])c2C)cc1 | > 33 µM | > 150 µM | > 82.5 µM | 235 µM | <3 | –
